# Laboratory results reported in publication PMC9272570 (Journal of Drug Delivery Science and Technology, 2022).
# Experiments:
# jejuno-ileum = experiment: In-situ rabbit intestinal perfusion, jejuno-ileum; type: in vivo
# Outline: (§1)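 Rabbits were anaesthetised with IM chlorpromazine 2 mg/kg, then ketamine 45 mg/kg twice at a 15 min interval. The segment was cannulated (duodenum 15 cm, jejuno-ileum 30 cm) and rinsed with 37 °C saline. Test compound at 30 μg/ml in PBS with 10% v/v PEG 200 was perfused at 0.27 ml/min. Effluent was collected every 10 min for 2 h, weighed and assayed by HPLC-UV at 210 nm. Fa, ARL and L95% came from second-hour, water-flux-corrected Cout/Cin. Pathway was judged from PeA dependence on water flux.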
# duodenum = experiment: In-situ rabbit intestinal perfusion, duodenum; type: in vivo
# Outline: as §1
# Dissolution studies = type: physicochemical; conditions: 50 rpm
# Outline: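 900 ml medium (0.01 M phosphate buffer), 37 ± 0.5 °C. Load: 400 mg test compound or equivalent; formulations contained avicel and aerosil. 5 ml samples withdrawn at 5, 10, 15, 30, 45 and 60 min, filtered (0.45 μm) and replaced with fresh medium. Quantified by reversed-phase C18 HPLC (0.02 M KH2PO4 pH 6.8:acetonitrile 25:75). Cumulative amount dissolved expressed as % of load. Triplicates.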
# [1] = SEM in brackets, n = 3, listed as lopinavir
# [2] = from regression of absorptive clearance vs water flux
structure (smiles),measurement,setting,value
"Cc1cccc(C)c1OCC(=O)N[C@@H](Cc1ccccc1)[C@@H](O)C[C@H](Cc1ccccc1)NC(=O)[C@H](C(C)C)N1CCCNC1=O [Pure Lopinavir, Lopinavir]",ARL (anatomical reserve length),jejuno-ileum,−240.22 cm
same,%Fa/L (percentage fraction absorbed per unit length),"jejuno-ileum; SEM in brackets, n = 3",1.17 (0.27) %cm^−1
same,L95% (required length for 95% absorption),"jejuno-ileum; SEM in brackets, n = 3",339.54 (79.03) cm
same,Rout/Rin (fraction remaining after absorption),"jejuno-ileum; SEM in brackets, n = 3",0.657 (0.083)
same,L95% (required length for 95% absorption),jejuno-ileum; [1],339.54 cm
same,Absorption pathway: Paracellular,jejuno-ileum; [2],0%
same,Absorption pathway: Transcellular,jejuno-ileum; [2],100%
same,ARL (anatomical reserve length),duodenum,−261.18 cm
same,%Fa/L (percentage fraction absorbed per unit length),"duodenum; SEM in brackets, n = 3",1.61 (0.454) %cm^−1
same,L95% (required length for 95% absorption),"duodenum; SEM in brackets, n = 3",276.18 (121.5) cm
same,Rout/Rin (fraction remaining after absorption),"duodenum; SEM in brackets, n = 3",0.759 (0.068)
same,L95% (required length for 95% absorption),duodenum; [1],276.18 cm
same,Absorption pathway: Paracellular,duodenum; [2],38.3%
same,Absorption pathway: Transcellular,duodenum; [2],61.7%
same,total amount liberated after 1 h,"Dissolution studies; 1% w/v Tween 80 in phosphate buffer pH 6.8, 37 °C",41.85 % of the dose
same,% DE (dissolution efficiency),"Dissolution studies; 900 ml 1% w/v Tween 80 in 0.01 M phosphate buffer pH 6.8, 37 °C, 60 min, SD, n = 3",24.96 (1.48) %
